By MIC is commonly meant the lowest concentration found to suppress growth. A high value points to weaker potency. What is called IC50 is the concentration that inhibits the measured activity by half. The low end stands for greater potency in that assay, the high end for weaker potency in that assay.

Values after ≈ are worked out from the molar mass of the structure shown.

The record followed here is ChEMBL document CHEMBL1158787, “Antibiotic terpenoid chloro-dihydroquinones from a new marine actinomycete” (J Nat Prod, 2005).

For the first assay, the system named is Enterococcus faecium. Kind of assay: Antimicrobial activity against vancomycin resistant Enterococcus faecium. Type of assay: functional. The gist of the method: (§1)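 Broth microdilution: MRSA or VREF grown overnight at 37 °C in GYT medium (0.1% glucose, 0.25% yeast extract, 0.5% tryptone), adjusted to OD 0.04–0.06, then diluted 1:10. Test materials serially diluted 1:2, incubated 16–18 h at 37 °C. Vancomycin (MRSA) or penicillin G (VREF) as positive controls, DMSO as negative control. MIC read from OD600.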
In turn, `Cc1c(O)cc2c(c1O)C(=O)[C@H]1C[C@@H](Cl)C(C)(C)O[C@@]1(C[C@H]1C(C)(C)[C@@H](Cl)CC[C@]1(C)O)C2=O` returned an MIC of 3.9 µg/mL (≈ 7.6 µM).
Still for that read-out and setting: next, `C=C1CC[C@H](Cl)C(C)(C)[C@@H]1C[C@@]12OC(C)(C)[C@H](Cl)C=C1C(=O)c1c(cc(O)c(C)c1O)C2=O`: 1.95 µg/mL (≈ 3.95 µM); `Cc1c(O)cc2c(c1O)C(=O)C1=C[C@@H](Cl)C(C)(C)O[C@@]1(C[C@H]1C(C)(C)[C@@H](Cl)CC[C@]1(C)O)C2=O`: 15.6 µg/mL (≈ 30.5 µM).
On the same count and under the same terms, then `C=C1CC[C@H](Cl)C(C)(C)[C@@H]1C[C@@]12OC(C)(C)[C@H](Cl)C[C@]1(Cl)C(=O)c1c(cc(O)c(C)c1O)C2=O`, with 3.9 µg/mL (≈ 7.36 µM).

System in a further assay: not listed separately
Kind of assay: Cytotoxicity against human […] cell after 72 hrs by MTS assay. Type of assay: functional, cell-based. The gist of the method: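 HCT-116 colon carcinoma cells were preincubated overnight at 37 °C in 5% CO2/air. Test materials were serially diluted 1:4, with etoposide as positive control and DMSO as negative control. After 72 h, viability was read as MTS reduction to formazan at 490 nm. IC50 was calculated from the curves.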
(In general: Tetrazolium assays rely on reduction of a dye to a coloured formazan, in cell work by metabolically active cells.)
As for `Cc1c(O)cc2c(c1O)C(=O)[C@H]1C[C@@H](Cl)C(C)(C)O[C@@]1(C[C@H]1C(C)(C)[C@@H](Cl)CC[C@]1(C)O)C2=O`, the IC50 amounted to 2.4 µg/mL (≈ 4.67 µM).
On the same count and under the same terms, then `Cc1c(O)cc2c(c1O)C(=O)C1=C[C@@H](Cl)C(C)(C)O[C@@]1(C[C@H]1C(C)(C)[C@@H](Cl)CC[C@]1(C)O)C2=O`, with 0.97 µg/mL (≈ 1.9 µM); and `C=C1CC[C@H](Cl)C(C)(C)[C@@H]1C[C@@]12OC(C)(C)[C@H](Cl)C[C@]1(Cl)C(=O)c1c(cc(O)c(C)c1O)C2=O`, with 1.84 µg/mL (≈ 3.47 µM).

The next assay has as its system Staphylococcus aureus. Kind of assay: Antimicrobial activity against methicillin-resistant Staphylococcus aureus. Type of assay: functional. The procedure, abridged: as §1
The molecule `Cc1c(O)cc2c(c1O)C(=O)[C@H]1C[C@@H](Cl)C(C)(C)O[C@@]1(C[C@H]1C(C)(C)[C@@H](Cl)CC[C@]1(C)O)C2=O` showed an MIC of 1.95 µg/mL (≈ 3.8 µM).
Still for that read-out and setting: then `C=C1CC[C@H](Cl)C(C)(C)[C@@H]1C[C@@]12OC(C)(C)[C@H](Cl)C=C1C(=O)c1c(cc(O)c(C)c1O)C2=O`, with 1.95 µg/mL (≈ 3.95 µM); and `Cc1c(O)cc2c(c1O)C(=O)C1=C[C@@H](Cl)C(C)(C)O[C@@]1(C[C@H]1C(C)(C)[C@@H](Cl)CC[C@]1(C)O)C2=O`, with 15.6 µg/mL (≈ 30.5 µM); and `C=C1CC[C@H](Cl)C(C)(C)[C@@H]1C[C@@]12OC(C)(C)[C@H](Cl)C[C@]1(Cl)C(=O)c1c(cc(O)c(C)c1O)C2=O`, with 1.9 µg/mL (≈ 3.59 µM).
